Laboratory results: the RNAGym collection of RNA variant scans (doi:10.1126/science.aae0568)
Variants at the floor of the assay were thinned out.

B1: tRNA (parent)
chain: GUUCCGUUGGCGUAAUGGUAACGCGUCUCCCUCCUAAGGAGAAGACUGCGGGUUCGAGUCCCGUACGGAACG

Variants of: B1
Assay: yeast fitness relative to wild type (ratio to wild type); higher = fitter; tRNA-Arg(CCU), competitive growth, 37 C, YPD
How it was run: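 Amplicons of the tRNA-Arg(CCU) gene were sequenced, 100-nucleotide paired-end, from the start population and from each end population of a pooled yeast competition. The competition, in six parallel replicates, lasted 24 hours in YPD at 37°C. Fitness relative to wild type was calculated from changes in genotype frequencies. Genotypes had to have ≥ 100 starting reads, and estimates < 0.5 were set to 0.5.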

Variant	yeast fitness
GUUCCGUUGGCGUAAUGGUCUCGCGUCUCCUUCCUAAGGAGAAGACUGCGGGUUCGAGUUCCGUUCGGAACG	≤ 0.5
GUUCCGUUGGCGUAAUGGUCACGCGUCUCCCUCCUGAGGAGAAGACUACCGGUUCGAGUCCCGUACGGAACG	≤ 0.5
GUUCCGUUGGCGUAAUGGUCGCGCGUCUCCCUCCUAAGGAGAAGACUGCGGGUUCGCGUCCCGUACGGAACG	0.531
GUUCCGUUGGCGUAAUGGUCACGCGUCUCCCUCCUGAGGAGAAGACUGCGGGUUCGAGUCCCGUACGGAACG	0.908
GUUCCGUUGGCGUAAUGGUCGCGCGUCUCCCUCCUAAGGAGAAGACUGCGGGUUCGAGUCCCGUACGGAACG	0.953
GUUCCGUUGGCGUAAUGGUCACGCGUCUCCCUCCUUAGCAGAAGACUGCGGGUUCGAGUCCCGUACGGAACG	0.618
GUUCCGUUGGCGUAAUGGUCACGCGUCUCCCUCCUACGGAGAAGACUGCGGGUUCGAGUCCCGUAUGGAACG	≤ 0.5
GUUCCGUUGGCGUAAUGGUCGCGCGUCUCCCUCCUAAGGAGAAGUCUGCGGGUUCGAGUCCCGUACCGAACG	0.61
GUUCCGUUGGCGUAAUGGUCGCGCGUCUCCCUCCUAAGGAGAAGCCUGCGGGUUCGAGUCCCGUACGGAACG	0.687
GUUCCGUUGGCGUAAUGGGAACGCGACCCCCUCCUAAGGAGAAGACUGCGGGUUCGAGUCCCGUACGGAACG	≤ 0.5
GUUCCGUUGGCGUAAUGGUCUCGCGUGUCCCUCCUAAGGAGUAGACUGCGGGUUCGAGUCCCGUACGGCACG	≤ 0.5
GUUCCGUUGGCGUAAUGGGAACGCGUCUCCCUCCUAAGGAGAAGACUGCGGGUUCAAGUUCCGUACGGAACG	0.69
GUUCCGUUGGCGUAAUGGUCACGCGUCUCCCUCCUAGGGAGGAGACUGCGGGUUCGAGUCCCGUACGCAACG	≤ 0.5
GUUCCGUUGGCGUAAUGGGAACGCGUCUCCCUCCUAAGGAGAAGACUGCUGGUUCGAAUCCCGUAUGGAACG	0.541
GUUCCGUUGGCGUAAUGGGAACGCGUCUCCCUCCUAAGGAGAAGACUGCGGGUUCGAGUCCCCUACGGUACG	≤ 0.5
GUUCCGUUGGCGUAAUGGUCCCGCGUCUCCCUCCUAAGGAGAAGGCUGCGGGUUCGAGUCCCGUACGGAACG	≤ 0.5
GUUCCGUUGGCGUAAUGGGAACGCGUCACCCUCCUAAGGAGAAGACUGCGGGUUCGAGUCCCGUACGGAACG	0.613
GUUCCGUUGGCGUAAUGGUCACGCGUCUCCCUCCUAAGGAGAAGACUGCGGGUUCGAGUCCCGUACGGAACG	1.01
GUUCCGUUGGCGUAAUGGUCGCGCGUCUCCCUCCUAAGGAGAAGACUGCGGGUUCGAGUCCCGUACGGCACG	0.825

Variant	yeast fitness
GUUCCGUUGGCGUAAUGGGAACGCGUCUCCCUCCUAAGGAGAAGACAGCGGGUUCGAGUCCCGUACGGAACG	0.771
GUUCCGUUGGCGUAAUGGUCACGCGUCUCCCUCCUACGGACAAGACUGCGCGUUCGAGUCCCGUACGGAACG	≤ 0.5
GUUCCGUUGGCGUAAUGGUCACGCGUCUCCCUCCUCAGGACAAGACUGCGGGUUCGAGUCCCGUACCGGACG	≤ 0.5
GUUCCGUUGGCGUAAUGGUCUCGCGUGUCCCCCCGAAGGAGAAGACUGCGGGUUCGAGUCCCGUACGGAACG	≤ 0.5
GUUCCGUUGGCGUAAUGGGAACGCGUCUCCCUCCUAAGGAGAAGACUGCGGGUUCGAGUCCCGUACGCAACG	0.802
GUUCCGUUGGCGUAAUGGGAACGCGUCUCCCUCCCAAGGAGACGACUGCGGCUACGAGUCCCGUACGGAACG	≤ 0.5
GUUCCGUUGGCGUAAUGGUCACGCGUCUCCCUCCUUAGGAGAAGACUGCGGGAUCGAGUCCCGUACGGAACG	≤ 0.5
GUUCCGUUGGCGUAAUGGUCCCGCGUCUCCCUCCUAAGGAGAAGACUGCGGGUUCGAGUCACGUACCGAACG	≤ 0.5
GUUCCGUUGGCGUAAUGGUCUCGCGUCUCCCUCCUAAGGAGUAGACUGCGGGUUCGAGUCCCGUACGGAACG	≤ 0.5
GUUCCGUUGGCGUAAUGGGAACGCGUCUCCCUCCUAAGGAGAAGACUCCGGGUUCGAGUCCCGUACGGAACG	0.948
GUUCCGUUGGCGUAAUGGGAACGCGUCCCCCUCCUAAGGAGCAGACUGCGGGUUCGAGUCCCGUACGGAACG	0.669
GUUCCGUUGGCGUAAUGGUCACGCGUCUCCCUCCUACGGAGAGGACUGCGGGUUCGAGUCCUGUACGGAACG	≤ 0.5
GUUCCGUUGGCGUAAUGGGAACGCGUCUCCCUCCUAAGGAGAAGACUGCGGCUUCGAGUCCAGUACGGAACG	≤ 0.5
GUUCCGUUGGCGUAAUGGGAACGCGUCGCCCUCCUUAGGAGAAGAUUGCGGGUUCGAGUCUCGUACGGAACG	≤ 0.5
GUUCCGUUGGCGUAAUGGUCGCGCGUCUCCCUCCUAAGGAGAAGACUGCGGGUUCGAGUCCCGUACCGAACG	0.712
GUUCCGUUGGCGUAAUGGUCCCCCGUCUCGCUCCUAAGGAGAAGACUGCGGGUUCGAGUCCCGUUUGGAACG	≤ 0.5
GUUCCGUUGGCGUAAUGGGAACGCGUCUCCCGCCUAAGGAGAAGACUGCGGGUUCGAGUCCCGUACGGAACG	0.62
GUUCCGUUGGCGUAAUGGGAACGCGUCUCCCUCCUAAGGAGAAAAGUGCGGGUUCGAGUCCCGUACGGAACG	0.946
GUUCCGUUGGCGUAAUGGGAACGCGUCUCCCUCCUAACGAGAAGACUGCGGGUUCGAGUCCCGUACGGAACG	0.637
